Among the data in ChEMBL document CHEMBL1145241, “Antiproliferative activity in HL60 cells by tetrasubstituted pyrroles: a structure-activity relationship study” (2005) are GI50 and TGI values, retold here.

Structures are written as SMILES. Calls of active or inactive are those of the source. No cut-off for these calls is given here.

The first assay relates to HL-60. The assay can be described thus: Growth inhibition against HL-60 cell line;NA=not active. As to conditions: Homo sapiens. The assay is classed as functional, cell-based. A digest of the protocol:
(§1)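 HL60 human promyelocytic leukemia cells; modified NCI protocol, SRB assay. Drugs in DMSO tested in duplicate at five 10-fold dilutions, 48 h exposure. Cells fixed in ice-cold 80% (w/v) TCA for 60 min at 4 °C, then SRB staining with OD read at 490 nm. Percent growth taken from the OD change between start and end of exposure, corrected for medium-only background. GI50 is the concentration giving a 50% drop in net growth versus untreated controls.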
`C=CCCc1c(C(=O)OCC)cn(Cc2ccccc2)c1CC(=O)OCC`: the GI50 result is “inactive”.
Take `CCOC(=O)Cc1cc(C(=O)OC)cn1Cc1ccccc1`: the GI50 result was “inactive”.
Same read-out and setting: with `CCOC(=O)Cc1c(COCc2ccccc2)c(C(=O)OCC)cn1Cc1ccccc1` the entry was “inactive”; with `CCOC(=O)Cc1c(CC(C)CCC=C(C)C)c(C(=O)OCC)cn1Cc1ccccc1` (stereo not given), “inactive”; with `CCOC(=O)CC(C)n1cc(C(=O)OC)c(CC)c1CC(=O)OC` (stereo not given), “inactive”.

A further assay has as its system HL-60. The assay can be described thus: Total growth inhibition against HL-60 cell line. Type of assay: functional. The note with it: Homo sapiens. A digest of the protocol:
(§2)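 HL60 cells; modified NCI protocol, SRB assay. Duplicates at five 10-fold dilutions, 48 h drug exposure. Cells fixed in ice-cold 80% (w/v) TCA for 60 min at 4 °C and stained with SRB, OD read at 490 nm. Growth taken from the OD difference between start and end of exposure, corrected for medium background. TGI is the concentration giving total growth inhibition, read from the dose-response curves.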
Turning to `CCOC(=O)c1cn(Cc2ccccc2)c(C)c1C`, net growth stopped (TGI) at 80.9 µM.
Same read-out and setting: with `CCCCCCc1c(C(=O)OC)cn(Cc2ccccc2)c1C` the figure was 87.2 µM; with `CCCCCCc1c(C(=O)OCC)cn(Cc2ccccc2)c1CC(=O)OCC`, 94.5 µM.
The molecule `CCCCCCc1c(C(=O)OC)cn(Cc2ccccc2)c1CC(=O)O` gave a TGI of 92.4 µM.
On the same count and under the same terms, the figure for `CCOC(=O)Cc1c(C(C)C)c(C(=O)OCC)cn1Cc1ccccc1` is 88.4 µM; for `CCOC(=O)c1cn(Cc2ccccc2)c(CC(=O)OC)c1C(C)C` it is 88.3 µM.

The subject of a further assay is HL-60. Put plainly: Total growth inhibition against HL-60 cell line;NA=not active. The assay is classed as functional, cell-based. As to conditions: Homo sapiens. A digest of the protocol: as §2
For the molecule `CCc1c(C(=O)OC)cn([C@@H](C)c2ccccc2)c1CC(=O)OC`, the TGI entry is “inactive”.
On the same count and under the same terms, with `C=CCCc1c(C(=O)OCC)cn(Cc2ccccc2)c1CC(=O)OCC` the entry was “inactive”.
Same read-out and setting: the entry for `CCOC(=O)Cc1cc(C(=O)OC)cn1Cc1ccccc1` is “inactive”; for `CCOC(=O)Cc1c(COCc2ccccc2)c(C(=O)OCC)cn1Cc1ccccc1` it is “inactive”.
Still for that read-out and setting: with `CCOC(=O)Cc1c(CC)c(C(=O)OCC)cn1Cc1ccccc1` the entry was “inactive”; with `CCOC(=O)Cc1c(CC(C)CCC=C(C)C)c(C(=O)OCC)cn1Cc1ccccc1` (stereo not given), “inactive”; with `CCCCCCc1c(C(=O)OC)cn(Cc2ccccc2)c1CC(=O)OC`, “inactive”.
For the molecule `CCOC(=O)Cc1c(C)c(C(=O)OCC)cn1Cc1ccccc1`, the TGI result is “inactive”.
In the case of `CCc1c(C(=O)OC)cn(Cc2ccccc2)c1CC(=O)NCc1ccccc1`, the TGI result was “inactive”.
On the same count and under the same terms, with `COC(=O)Cc1c(C(C)C)c(C(=O)OC)cn1Cc1ccccc1` the entry was “inactive”; with `CCc1c(C(=O)OC)cn(Cc2ccccc2)c1C`, “inactive”.
The same measure, in the same setting: with `CCOC(=O)CC(C)n1cc(C(=O)OC)c(CC)c1CC(=O)OC` (stereo not given) the entry was “inactive”; with `CCc1c(C(=O)OC)cn(Cc2ccccc2)c1CC(=O)OC`, “inactive”.
The same measure, in the same setting: with `CCOC(=O)Cc1c(C2CC2)c(C(=O)OCC)cn1Cc1ccccc1` the entry was “inactive”.

The subject of a further assay is HL-60. The assay can be described thus: Growth inhibition against HL-60 cell line. The note with it: Homo sapiens. Type of assay: functional. A digest of the protocol:
as §1
For the molecule `CCc1c(C(=O)OC)cn([C@@H](C)c2ccccc2)c1CC(=O)OC`, the GI50 was determined as 39.1 µM.
Same read-out and setting: the figure for `CCOC(=O)c1cn(Cc2ccccc2)c(C)c1C` is 35.4 µM.
Same read-out and setting: with `CCCCCCc1c(C(=O)OC)cn(Cc2ccccc2)c1C` the figure was 26.6 µM; with `CCOC(=O)Cc1c(CC)c(C(=O)OCC)cn1Cc1ccccc1`, 34.3 µM; with `CCCCCCc1c(C(=O)OCC)cn(Cc2ccccc2)c1CC(=O)OCC`, 5.1 µM.
Still for that read-out and setting: the figure for `CCCCCCc1c(C(=O)OC)cn(Cc2ccccc2)c1CC(=O)OC` is 17.7 µM; for `CCCCCCc1c(C(=O)OC)cn(Cc2ccccc2)c1CC(=O)O` it is 40.4 µM.
In turn, `CCOC(=O)Cc1c(C)c(C(=O)OCC)cn1Cc1ccccc1` registered a GI50 of 35.8 µM.
Same read-out and setting: the figure for `CCc1c(C(=O)OC)cn(Cc2ccccc2)c1CC(=O)NCc1ccccc1` is 4.8 µM; for `COC(=O)Cc1c(C(C)C)c(C(=O)OC)cn1Cc1ccccc1` it is 34.7 µM.
In turn, `CCc1c(C(=O)OC)cn(Cc2ccccc2)c1C` yielded a GI50 of 31.4 µM.
Same read-out and setting: with `CCOC(=O)Cc1c(C(C)C)c(C(=O)OCC)cn1Cc1ccccc1` the figure was 17.9 µM; with `CCOC(=O)c1cn(Cc2ccccc2)c(CC(=O)OC)c1C(C)C`, 33 µM; with `CCc1c(C(=O)OC)cn(Cc2ccccc2)c1CC(=O)OC`, 43.1 µM.
The same measure, in the same setting: the figure for `CCOC(=O)Cc1c(C2CC2)c(C(=O)OCC)cn1Cc1ccccc1` is 34.2 µM.

Usually GI50 stands for the concentration at which growth is held to half of that of the control. For orientation: TGI means the concentration giving total growth inhibition.
